Here are results for 6 compounds from ChEMBL document CHEMBL3046042, “3-(4-Methylfuran-3-yl)propan-1-ol: a white-spotted Stinkbug ( Eysarcoris ventralis ) repellent produced by an endophyte isolated from green foxtail” (2010).

What all share (format): functional
Assay [1] concerns Eysarcoris. Kind of assay: Repellent activity against Eysarcoris ventralis assessed as reduction in number of bugs at 1 umol measured after 30 min. The gist of the method: (§1)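 Two-choice bottle assay. Sample dissolved in acetone, 50 μL applied to filter paper strip (5 × 40 mm); control strip got acetone only. Strips dried, each placed in a glass bottle joined to the apparatus. Twenty E. ventralis adults released, held at 10 °C under light; bugs per bottle counted after 30 min. Repellency calculated by formula; four repeats, average ± standard error.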

For assay [2], the system named is Eysarcoris. Kind of assay: Repellent activity against Eysarcoris ventralis assessed as reduction in number of bugs at 0.1 umol measured after 30 min. The gist of the method:
as §1

Assay [3] relates to Eysarcoris. In words: Repellent activity against Eysarcoris ventralis assessed as reduction in number of bugs at 0.01 umol measured after 30 min. The gist of the method:
as §1

For assay [4], the system named is Eysarcoris. Kind of assay: Repellent activity against Eysarcoris ventralis assessed as reduction in number of bugs at 0.003 umol measured after 30 min. The procedure, abridged: as §1

Molecules are shown by their SMILES.

For the compound `Cc1cocc1CCCO`, the Repellency in the assay on Eysarcoris [1] was determined as 89.3%; in the assay on Eysarcoris [2], 5.7%.
`c1ccc2ccccc2c1` [NAPHTHALENE]: the Repellency in the assay with Eysarcoris [3] is given as 40.7%; with Eysarcoris [1], 80.4%; with Eysarcoris [2] it was 44.6%.
For `CC(=O)OCCCc1cocc1C`, the values for the Repellency in the assay on Eysarcoris [3], in the assay on Eysarcoris [4] and with Eysarcoris [2] were 7.3%, 10.7% and 90.2%, respectively.
Consider `Cc1cocc1CCCOC(=O)c1ccccc1`, for which the Repellency in the assay on Eysarcoris [1] is given as 40.7%; with Eysarcoris [2], 5.3%.
For `CCCC(=O)OCCCc1cocc1C`, the Repellency was -19.4% in the assay on Eysarcoris [3], 19.5% in the assay with Eysarcoris [4], 96.4% in the assay with Eysarcoris [1] and 51.8% in the assay with Eysarcoris [2].
As to `CCC(=O)OCCCc1cocc1C`, the Repellency in the assay on Eysarcoris [3] came to 20.5%; with Eysarcoris [1], 89.3%; in the assay with Eysarcoris [2], 58%.
